Data taken from the EternaBench riboswitch data.

Tested on: MS2 coat protein
Assay: apparent Kd, MS2 coat protein; higher = weaker binding; RNA-MaP array; FMN 200 µM where present
How it was run: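 In 100 mM Tris-HCl pH 7.5, 80 mM KCl, 4 mM MgCl2, BSA, DTT, yeast tRNA and Tween-20, SNAP-549-labelled MS2 coat protein was titrated from 0.7 or 1.5 nM, doubling to 3 µM, over designs transcribed by stalled E. coli RNA polymerase on Illumina sequencing-chip clusters. This was done first without ligand, then with ligand held constant. After green signal was normalised to red-channel RNA signal and control-cluster median Fmax, the apparent Kd was taken as the median of filtered per-cluster binding-curve fits.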

[1] = designed as: OFF switch for flavin mononucleotide, no ligand
[2] = ligand present: flavin mononucleotide, designed as: OFF switch for flavin mononucleotide
[3] = designed as: ON switch for flavin mononucleotide, no ligand
[4] = ligand present: flavin mononucleotide, designed as: ON switch for flavin mononucleotide

UACUUGUCAGGAUAUCUUACAUUAACAUCGUAGUUACAAUUGGAGAAGGGACAUGAGGAUCACCCAUGUUUGGC
apparent Kd [1]: 25.8 nM | apparent Kd [2]: 34.5 nM

UAGAAGUCAGGAUAUCCUGCUCGUCACUUGCGUGAUGAGUAGGAGAAGGGACAUGAGGAUCACCCAUGUAAAGC
apparent Kd [1]: 61.1 nM | apparent Kd [2]: 49.5 nM

UAGAAUCGAGGAUAUACAUGAGGAUCACCCAUGUGUGGCCAUACGGUGUGGUCGUCAGGUAGAAGGCGAUUAUA
apparent Kd [1]: 34.4 nM | apparent Kd [2]: 14.6 nM

UAGAGCGCUUGAGGAUAUCGUUUUGUGAUGGUACUCAUGCCUGUUACAUGAGGAUCACCCAUGUACGAGAAGGCAGGCCGUUAG
apparent Kd [1]: 58.1 nM | apparent Kd [2]: 30.5 nM

UAGAUGGGAGGAUAUACGUAGAUGCAGAUUCGUGUGGUGCUACAUGAGGAUCACCCAUGUAGAAGGCCCGUCUU
apparent Kd [1]: 17 nM | apparent Kd [2]: 98.1 nM

UAGAUGGGAGGAUAUACGUAGUUGCAGGUUCGUGUGGUGCUACAUGAGGAUCACCCAUGUAGAAGGCCCGUCUU
apparent Kd [1]: 14.7 nM | apparent Kd [2]: 40.6 nM

UAGAUGUGAGGAUAUACGUAGAUGCAGGUUCGUGUGGUGCUACAUGAGGAUCACCCAUGUAGAAGGCACGUCUU
apparent Kd [1]: 19.3 nM | apparent Kd [2]: 20.2 nM

UAGGUACGAGGAUAUACAUAGAUACAGACACAUGUAGAUGUACAUGAGGAUCACCCAUGUAGAAGGCGUAUAUA
apparent Kd [1]: 67.8 nM | apparent Kd [2]: 237 nM

UAGGUUUGUAGUUACAUCCCUACACAGGAUAUAGGUAGUUACAUGAGGAUCACCCAUGUUCGAACUUAGAAGGGUGGAUCGUUG
apparent Kd [3]: 48 nM | apparent Kd [4]: 10.3 nM

UAGUAGAUCCGAGGAUAUACAAUCCGGAAACGGUACAUGAGGAUCACCCAUGUAGAAGGCGGAUCUACAGGUACUAAAGUACCA
apparent Kd [1]: 5.68 nM | apparent Kd [2]: 7.82 nM

UAGUUAUUCACAGGAUAUCGCCUCUUAUUACAUGAGGAUCACCCAUGUUUAGUUAGUUACAUGUUCGAGAAGGGUGUAGUUGUU
apparent Kd [1]: 554 nM | apparent Kd [2]: 819 nM

UAGUUGCUAGGAUAUACUUGGGCAACUACUGAACCUAUAUAACAUGAGGAUCACCCAUGUAGAAGGAGCAUAUA
apparent Kd [1]: 23.1 nM | apparent Kd [2]: 19.1 nM

UAUACACAUGAGGAUCACCCAUGUGAGGAUAUGUUAAUUUUAAUGAAAAUUAAAAUUAACAGAAGGCACAUAUA
apparent Kd [1]: 64.1 nM | apparent Kd [2]: 80.3 nM

UAUACUAGAUAGGAUAUACUAUAUAUAUUAUUCGUAGAAGGAUCUACAUGAGGAUCACCCAUGUUAACAGCAGU
apparent Kd [1]: 47.6 nM | apparent Kd [2]: 37 nM

UAUAGCCCUAGUUCGAGUGUCUAGGAGGAUAUACAGAGGCAGCCAAAGACAUGAGGAUCACCCAUGUAGAAGGCCUAGACGGUA
apparent Kd [2]: 82.3 nM

UAUAUACAUGAGGAUCACCCAUGUCAGGAUAUUAGAUAUAUAUAUACAUAUAAUUAUUUAAGAAGGGACACUAA
apparent Kd [1]: 43.8 nM | apparent Kd [2]: 46 nM

UAUAUAUAAUAUAUUAACAUGAGGAUCACCCAUGUCGCUAGACAGGAUAUAUUUUAUUUUUUUAAGUAGAAGGGUCAUAUAAUU
apparent Kd [3]: 63.7 nM | apparent Kd [4]: 86.1 nM

UAUAUAUAGUAAGGAUAUAUAUUUAUUUUAUAAAUAGAAGGUACAGACAUGAGGAUCACCCAUGUUAUAAUAUGGACAUGUGGA
apparent Kd [1]: 52.5 nM | apparent Kd [2]: 69.4 nM

UAUAUAUAGUAAGGAUAUAUAUUUUUUUUAUAAAUAGAAGGUACAGACAUGAGGAUCACCCAUGUUAUAAUAUGGACAUGUGGA
apparent Kd [1]: 101 nM | apparent Kd [2]: 101 nM

UAUAUAUAGUAAGGAUAUGUAUAUAUAUUAUAAACAGAAGGUACUGACAUGAGGAUCACCCAUGUUUUAGUGUGGGCAUGUAGA
apparent Kd [1]: 75.1 nM | apparent Kd [2]: 96.1 nM

UAUAUAUAGUAAGGAUAUGUAUAUAUUUUGUAAACAGAAGGUACUGACAUGAGGAUCACCCAUGUUUUAGUGUGGGCAUGUAGA
apparent Kd [1]: 80.8 nM | apparent Kd [2]: 130 nM

UAUAUAUAGUAAGGAUAUGUAUUAAUUAUAUAAACAGAAGGUACUGACAUGAGGAUCACCCAUGUUUUAGUGUGGGCAUGUAGA
apparent Kd [1]: 81.5 nM | apparent Kd [2]: 122 nM

UAUAUAUAGUAAGGAUAUGUAUUAAUUUUAUGAACAGAAGGUACUGACAUGAGGAUCACCCAUGUUUUAGUGUGGGCAUGUAGA
apparent Kd [1]: 85.5 nM | apparent Kd [2]: 122 nM

UAUAUGUCAGGAUAUCGAUUGGAAUGGAAUUUAGUUCUGGUUGAGAAGGGACAUGAGGAUCACCCAUGUUUUUC
apparent Kd [1]: 35.5 nM | apparent Kd [2]: 213 nM

UAUAUGUCAGGAUAUUAGUAGUGGACGAAUAAGACUACUGCUGAGAAGGGACAUGAGGAUCACCCAUGUUCCUC
apparent Kd [1]: 20.2 nM | apparent Kd [2]: 172 nM

UAUGACAUGAGGAUCACCCAUGUCAGCGAGAAAUGAGAGUCACAGGAUAUGUUUUCGGCCGGCAGACAGAAGGGUGACCCUCCG
apparent Kd [3]: 7.33 nM | apparent Kd [4]: 6.74 nM

UAUGUUUUAGGAUAUUGUACUGCUGACAUGAGGAUCACCCAUGUAUGCUAACUCGGUUGUCGAGAAGGAGAAUAUG
apparent Kd [1]: 59.4 nM | apparent Kd [2]: 44.2 nM

UAUUAACACGAAGGAUAUGGUUACAUGAGGAUCACCCAUGUAUGUAUAUUGAUCCAGAUUUUUGACCAGAAGGUCGUGAGUAAA
apparent Kd [1]: 108 nM | apparent Kd [2]: 285 nM

UAUUAACAUGUAGGAUAUCUGCACGAUUAGUGCAGAGAAGGACAUGAGGAUCACCCAUGUAGAUCAUAAUAAUUUAAUUUAAUU
apparent Kd [1]: 133 nM | apparent Kd [2]: 422 nM

UAUUAGUAAGGAUAUCUCGUCAUGGACGUGAGUCCAUGACGAGAGAAGGUACAUGAGGAUCACCCAUGUCUAUU
apparent Kd [1]: 18.1 nM | apparent Kd [2]: 19.4 nM

UAUUAGUGAGGAUAUGAGUCGUAGAACAAUAGUACUACGUCUCAGAAGGUACAUGAGGAUCACCCAUGUUUCUC
apparent Kd [1]: 20 nM | apparent Kd [2]: 23.8 nM

UAUUAUCACGAAGGAUAUGCUUACAUGAGGAUCACCCAUGUAUGUAUAUUGAUCCAGCGUAUUGAGCAGAAGGUCGUGAGUAAA
apparent Kd [1]: 21.8 nM | apparent Kd [2]: 75.8 nM

UAUUAUGUCAGAGGAUAUAUAAAUAAAUUUAUAACAUGAGGAUCACCCAUGUACUUUAGUAUGAGGUAGAAGGUUGAUAAGAUA
apparent Kd [3]: 45.4 nM | apparent Kd [4]: 26.8 nM

UAUUCAUUCAGAGGAUAUUGUUUAUCUCUAUUUCAAGAAGGCUGAUUUUACUACUUACUUAUGAAACAUGAGGAUCACCCAUGU
apparent Kd [3]: 25.6 nM | apparent Kd [4]: 17.5 nM

UAUUGAUAAUAUCUUCACAUGAGGAUCACCCAUGUCGCUCGACAGGAUAUAUUUUAUUUGUUUAAGUAGAAGGGUCGCAGAUUU
apparent Kd [3]: 165 nM | apparent Kd [4]: 142 nM

UAUUUAUAAUAUUUUAACAUGAGGAUCACCCAUGUCGCUAGACAGGAUAUAUUUUAUUUGUUUAAGUAGAAGGGUCAUAGAUUU
apparent Kd [3]: 175 nM | apparent Kd [4]: 145 nM

UCAAAGAGAUCGAACGGGAGGCGUAAGGAUAUGCACAUGAGGAUCACCCAUGUCUACGAAAGUAGGCAGAAGGUACGCGGGAUU
apparent Kd [3]: 253 nM | apparent Kd [4]: 30.6 nM

UCAAAGCCAUUUUGGCGAGUCACAUGAGGAUCACCCAUGUAACAGGAUAUCGAUUGGCUUCCCGGCGAGAAGGGUUACUAGGGA
apparent Kd [1]: 10.8 nM | apparent Kd [2]: 15.5 nM

UCAAGUAUGUAGGAUAUCGAUGUCGAAAGACAUCGAGAAGGACGUACAUGAGGAUCACCCAUGUAACUUGCAUG
apparent Kd [1]: 296 nM | apparent Kd [2]: 270 nM

UCACGGGAUUGAGGAUAUAUUUAAAUUUUUACAAUAGAAGGCAAAUUUUUAGUUUUUUCACUUUACAUGAGGAUCACCCAUGUU
apparent Kd [1]: 28.8 nM | apparent Kd [2]: 24.5 nM

UCACGUCACCAAGGAUAUACCCGAAGAUCCAUGGUAGAAGGUGGUGACAUGAGGAUCACCCAUGUCCGCGCGGACAAGUGUGUU
apparent Kd [1]: 118 nM | apparent Kd [2]: 26.7 nM

UCAGAGGCUGACAUGAGGAUCACCCAUGUUAGAUUGUUAUGUCAGGAUAUUAUCUGGCAACCAGAUGAGAAGGGACCCUCUGUG
apparent Kd [3]: 22 nM | apparent Kd [4]: 7.67 nM

UCAUAAGAACAAGGAUAUCAAUAAAAUAUAAAUGCUACAUGAGGAUCACCCAUGUUUUAGCAUGGUGAGAAGGUGUAUUUACGG
apparent Kd [3]: 67.8 nM | apparent Kd [4]: 42.5 nM

UCAUGAAGGGCAGGAUAUGGACAUGAGGAUCACCCAUGUACAUGGGAUUAUAUACUGAAUUUAUACUAGAAGGGUUACAUAAAU
apparent Kd [1]: 31 nM | apparent Kd [2]: 18.1 nM

UCAUGCAUAGCGAUAUGAUCGAGAGAUCAUGUCGCUAAAUUUAGAAGGACAUGAGGAUCACCCAUGUAGGAUAUGGGAGCAUGG
apparent Kd [3]: 292 nM | apparent Kd [4]: 31.9 nM

UCAUUAGCGGGCGGGUCGGUUGGACAUGAGGAUCACCCAUGUAGAAGGACCGGUGGACUCCGGCGGUAGGAUAUACAUUUGGUG
apparent Kd [1]: 22 nM | apparent Kd [2]: 30.7 nM

UCAUUAUAAAUCCAUCAUAACUACAUGAGGAUCACCCAUGUGCAGGAUAUCGAUGGUUUAACUAUCGAGAAGGGCAAUUACAGA
apparent Kd [1]: 31.9 nM | apparent Kd [2]: 72.1 nM

UCAUUUAAUACAGGAUAUGUUAGUAUACAGUUGAUUGGUUAUUACAUAAUAACAGAAGGGUAGAACAUGAGGAUCACCCAUGUA
apparent Kd [3]: 254 nM | apparent Kd [4]: 131 nM

UCAUUUAUCACAGGAUAUAUUAGUAUACAGUUGUUUGGCUCUUACAUAUUAAUAGAAGGGUGAAACAUGAGGAUCACCCAUGUA
apparent Kd [3]: 621 nM | apparent Kd [4]: 224 nM

UCAUUUCAGUUAGGAUAUUAAAACAUGACGAUACAUGAGGAUCACCCAUGUUAAGAAGGAACUAAUACAUAUAAUGCAAUGUUC
apparent Kd [1]: 15.9 nM | apparent Kd [2]: 13.2 nM

UCCACUGCUGAGAAGGGAUACGUGUGGUUCGCAUCAGGAUAUCGAUACAGUGCAGCAUGAGGACAUGAGGAUCACCCAUGUAUU
apparent Kd [3]: 24.6 nM | apparent Kd [4]: 13.4 nM

UCCGAAUCGUAGAAGGGUGACAUGAGGAUCACCCAUGUGCAGCAGCCGUGAACGGCCAUGCUGCCACAGGAUAUACGAUGGAGU
apparent Kd [3]: 41.1 nM | apparent Kd [4]: 56.2 nM

UCCUCUUUGAAGAAGGCGUGGUUAUGCAAGCCGCGAGGAUAUUCACAUGAGGAUCACCCAUGUGGAUUUCAGUCCGCUCAAAAC
apparent Kd [1]: 11.9 nM | apparent Kd [2]: 61.8 nM

UCCUGACCGAGAGGUAGGAGUGGUAGAAGGCGACCGGUGCCAGAUGACAUGAGGAUCACCCAUGUCGAGGAUAUACCACAGAAU
apparent Kd [1]: 7.45 nM | apparent Kd [2]: 14.1 nM

UCCUUGUCCUGAGGAUAUCCGCGGUUCCCAAAAGGAGAAGGCAGGACAUGAGGAUCACCCAUGUACCCAGAAAACGUGCAGAGU
apparent Kd [1]: 36.8 nM | apparent Kd [2]: 313 nM
